In ChEMBL document CHEMBL4715732, “4-Phenylureido/thioureido-substituted 2,2-dimethylchroman analogs of cromakalim bearing a bulky 'carbamate' moiety at the 6-position as potent inhibitors of glucose-sensitive insulin secretion” (Eur J Med Chem, 2016):
Active and inactive are the calls of the source. The calls are words filed in the database; no cut-off is given here.

Tests used:
Rattus norvegicus [1] = species on record: Rattus norvegicus; assay: Activation of ATP-sensitive potassium channel in perifused Wistar rat pancreatic islets assessed as increase in 45Ca efflux at 10 uM measured up to 90 mins in presence of 2.8 mM glucose and absence of extracellular Ca2+ by scintillation counting method; conditions: filed as opener, time min <=90
Outline: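 Perifused rat islets carrying 45Ca were exposed to 2.8 mM glucose in medium with or without extracellular Ca2+. Agent was added at 10 μM and 45Ca outflow was monitored.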

Rattus norvegicus [2] = species on record: Rattus norvegicus; assay: Activation of ATP-sensitive potassium channel in perifused Wistar rat pancreatic islets assessed as increase in extracellular K+ concentration at 10 uM measured up to 90 mins in presence of 2.8 mM glucose and absence of extracellular Ca2+ by scintillation counting method; conditions: filed as opener, time min <=90
[3] = Residual glucose-induced insulin secretion in Wistar rat pancreatic islets at 0.1 uM incubated for 90 mins in presence of 16.7 mM glucose by radioimmunological assay relative to control; conditions: Pancreatic islet, 1.5 h
Pancreatic islet [4] = assay: Increase in intracellular Ca2+ concentration under deprived extracellular calcium and physiological condition in Wistar rat pancreatic islets at 10 uM measured up to 30 mins in presence of 2.8 mM extracellular glucose concentration by Fura-2 dye based fluorescence assay; type: functional, tissue-based; conditions: time min <=30
Outline: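 Fura-2-loaded single rat islet cells were kept at 2.8 mM glucose in medium with or without extracellular calcium. Agent was added at 10 μM and fluorescence intensity was monitored.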

Aorta [5] = assay: Myorelaxant activity in aortic rings isolated from Wistar rat assessed as reduction in KCl-induced contractions measured after 60 mins in presence of 80 mM KCl by force-displacement transducer; type: functional, tissue-based
Outline: (§1)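 Endothelium-free rat aorta rings were contracted with 30 mM or 80 mM K+, with 1 or 10 μM glibenclamide present for some 30 mM series. Agent was applied cumulatively. EC50 is the concentration giving 50% relaxation of the KCl-induced contraction, reported as mean ± SEM (n).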

Pancreatic islet [6] = assay: (§2) Inhibition of glucose-induced insulin secretion in Wistar rat pancreatic islets incubated for 90 mins in presence of 16.7 mM glucose by radioimmunological assay; type: functional, tissue-based
Outline: (§3)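 Rat pancreatic islets were incubated with 16.7 mM glucose, with test concentrations added to the medium (0.1, 0.5, 1 and 10 μM). Insulin release is given as a percentage of the control (no drug, 16.7 mM glucose), as mean ± SEM with n = number of samples. IC50 is the concentration giving a 50% reduction of the secretory response to glucose.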

[7] = as §2; type: functional, tissue-based; conditions: Pancreatic islet, 1.5 h; outline: as §3
Rattus norvegicus [8] = species on record: Rattus norvegicus; assay: Activation of ATP-sensitive potassium channel in perifused Wistar rat pancreatic islets assessed as increase in 86Rb outflow at 10 uM measured up to 90 mins by scintillation counting method; conditions: filed as opener, time min <=90
Outline: (§4)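 Rat islets were perifused throughout in basal medium with 5.6 mM glucose and extracellular Ca2+, with or without the KATP blocker glibenclamide (10 μM). Test agent was added at 10 μM and 86Rb outflow was followed. Values are mean ± SEM of 6 individual experiments.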

[9] = Residual glucose-induced insulin secretion in Wistar rat pancreatic islets at 1 uM incubated for 90 mins in presence of 16.7 mM glucose by radioimmunological assay relative to control; conditions: Pancreatic islet, 1.5 h
Rattus norvegicus [10] = species on record: Rattus norvegicus; assay: Activation of ATP-sensitive potassium channel in perifused Wistar rat pancreatic islets assessed as increase in 86Rb outflow at 10 uM measured up to 90 mins by scintillation counting method; conditions: filed as opener, time min <=90
Rattus norvegicus [11] = species on record: Rattus norvegicus; assay: Activation of ATP-sensitive potassium channel in perifused Wistar rat pancreatic islets assessed as inhibition of 45Ca outflow at 10 uM measured up to 90 mins in presence of 16.7 mM glucose and extracellular Ca2+ by scintillation counting method; conditions: filed as opener, time min <=90
Outline: (§5)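 Rat islets were prelabeled with 45Ca and perifused throughout with 16.7 mM glucose. Basal medium either contained extracellular Ca2+ or was Ca2+-free and enriched with 0.5 mM EGTA. Agent was added at 10 μM, and 45Ca outflow and insulin release were followed. Values are mean ± SEM of 5-6 individual experiments.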

Aorta [12] = assay: Myorelaxant activity in aortic rings isolated from Wistar rat assessed as reduction in 30 mM KCl-induced contractions in presence of 10 uM KATP channel blocker glibenclamide; type: functional, tissue-based; outline: as §1
Rattus norvegicus [13] = species on record: Rattus norvegicus; assay: Activation of ATP-sensitive potassium channel in perifused Wistar rat pancreatic islets assessed as increase in 86Rb outflow at 10 uM measured up to 90 mins by scintillation counting method; conditions: filed as opener, time min <=90; remark: listed apart in the source
Rattus norvegicus [14] = species on record: Rattus norvegicus; assay: Activation of ATP-sensitive potassium channel in perifused Wistar rat pancreatic islets assessed as increase in 86Rb outflow at 10 uM measured up to 90 mins in basal media containing 5.6 mM glucose and glibenclamide by scintillation counting method; conditions: time min <=90; outline: as §4
Rattus norvegicus [15] = species on record: Rattus norvegicus; assay: Activation of ATP-sensitive potassium channel in perifused Wistar rat pancreatic islets assessed as increase in [45]Ca efflux at 10 uM measured up to 90 mins in presence of 16.7 mM glucose and absence of extracellular Ca2+ by scintillation counting method; conditions: filed as opener, time min <=90; outline: as §5
Aorta [16] = assay: Myorelaxant activity in aortic rings isolated from Wistar rat assessed as reduction in 30 mM KCl-induced contractions in presence of 1 uM KATP channel blocker glibenclamide; type: functional, tissue-based; outline: as §1
[17] = Residual glucose-induced insulin secretion in Wistar rat pancreatic islets at 10 uM incubated for 90 mins in presence of 16.7 mM glucose by radioimmunological assay relative to control; conditions: Pancreatic islet, 1.5 h
Rattus norvegicus [18] = species on record: Rattus norvegicus; assay: Activation of ATP-sensitive potassium channel in perifused Wistar rat pancreatic islets assessed as inhibition of insulin secretion at 10 uM measured up to 90 mins in presence of 16.7 mM glucose by scintillation counting method; conditions: filed as opener, time min <=90; outline: as §5
Rattus norvegicus [19] = species on record: Rattus norvegicus; assay: Activation of ATP-sensitive potassium channel in perifused Wistar rat pancreatic islets assessed as increase in extracellular K+ concentration at 10 uM measured up to 90 mins in presence of 2.8 mM glucose and extracellular Ca2+ by scintillation counting method; conditions: filed as opener, time min <=90
Outline: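 Rat islets were perifused in 2.8 mM glucose with extracellular Ca2+. Extracellular K+ was raised from 5 to 50 mM, and 45Ca outflow was measured with or without agent (10 μM) present continuously. Values are mean ± SEM of 10 individual experiments.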

Pancreatic islet [20] = assay: Decrease in cytosolic Ca2+ concentration during sustained phase in Wistar rat pancreatic islets at 10 uM measured up to 30 mins in presence of 2.8 to 20 mM extracellular glucose concentration by Fura-2 dye based fluorescence assay; type: functional, tissue-based; conditions: time min <=30
Outline: (§6)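 Single rat pancreatic islet cells were loaded with fura-2 and cytosolic Ca2+ was read as the 340:380 nm fluorescence ratio. Glucose was raised from 2.8 to 20 mM, in medium with or without external calcium. Agent (10 μM) was added afterwards, during the sustained phase.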

Rattus norvegicus [21] = species on record: Rattus norvegicus; assay: Ratio of EC50 for vasorelaxant activity in aortic rings isolated from Wistar rat assessed as reduction in KCl-induced contractions measured after 60 mins in presence of 80 mM KCl by force-displacement transducer to IC50 for inhibition of 16.7 mM glucose-induced insulin secretion in Wistar rat pancreatic islets incubated for 90 mins in presence of glucose by radioimmunological assay; type: functional
[22] = Residual 16.7 mM glucose-induced insulin secretion in Wistar rat pancreatic islets at 0.5 uM incubated for 90 mins in presence of glucose by radioimmunological assay relative to control; conditions: Pancreatic islet, 1.5 h
Aorta [23] = assay: Myorelaxant activity in aortic rings isolated from Wistar rat assessed as reduction in 80 mM KCl-induced contractions; type: functional, tissue-based; outline: as §1
Pancreatic islet [24] = assay: Increase in intracellular Ca2+ concentration under deprived extracellular calcium and physiological condition in Wistar rat pancreatic islets at 10 uM measured up to 30 mins in presence of 20 mM extracellular glucose concentration by Fura-2 dye based fluorescence assay; type: functional, tissue-based; conditions: time min <=30; outline: as §6

Question: What does the source list for `CC(C)(C)OC(=O)Nc1ccc2c(c1)C(NC(=O)Nc1cccc(C#N)c1)CC(C)(C)O2` (racemic)?
Answer: Activity (Rattus norvegicus [1]): Active; Activity (Rattus norvegicus [2]): Active; residual insulin secretion at 0.1 µM [3]: 82%; Activity (Pancreatic islet [4]): Active; Activity (Aorta [5]): Dose-dependent effect; EC50 (Aorta [5]; 1 h, in the assay text read “30 mM KCl” for “80 mM KCl”): 10.5 µM; inhibition (Pancreatic islet [6]): Dose-dependent effect; IC50 [7]: 0.24 µM; Activity (Rattus norvegicus [8]): Active; residual insulin secretion at 1 µM [9]: 15.6%; Activity (Rattus norvegicus [10]): Active; Activity (Rattus norvegicus [11]): Active; EC50 (Aorta [12]): 9.4 µM; Activity (Rattus norvegicus [13]): Active; Activity (Rattus norvegicus [14]): inactive; Activity (Rattus norvegicus [15]): Active; EC50 (Aorta [16]): 11.6 µM; residual insulin secretion at 10 µM [17]: 7.4%; Activity (Rattus norvegicus [18]): Active; Activity (Rattus norvegicus [19]): Active; Activity (Pancreatic islet [20]): Active; Ratio (Rattus norvegicus [21]): 44; residual insulin secretion at 0.5 µM [22]: 28.6%; EC50 (Aorta [23]): 12.2 µM; Activity (Pancreatic islet [24]): Active
